Test results as given in ChEMBL document CHEMBL2086363, “Lipophilic Isosteres of a π-π Stacking Interaction: New Inhibitors of the Bcl-2-Bak Protein-Protein Interaction” (ACS Med Chem Lett, 2012).

What was measured:
[1] = target: Apoptosis regulator Bcl-2/Bcl-2 homologous antagonist/killer (Homo sapiens, UniProt P10415); experiment: Inhibition of Bcl2-BAK interaction after 1 hr by surface plasmon resonance assay; format: protein assay
Method in brief: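 SPR measurement of Bcl-2–Bak binding inhibition. Each value is the average of at least two measurements, with duplicate EC50 values generated in each assay.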

MCL1-BAK1 complex = MCL1-BAK1 complex (Homo sapiens, UniProt Q07820); experiment: Inhibition of Mcl1-BAK interaction; format: protein-complex assay
Chain of MCL1-BAK1 complex (Q07820 whole entry): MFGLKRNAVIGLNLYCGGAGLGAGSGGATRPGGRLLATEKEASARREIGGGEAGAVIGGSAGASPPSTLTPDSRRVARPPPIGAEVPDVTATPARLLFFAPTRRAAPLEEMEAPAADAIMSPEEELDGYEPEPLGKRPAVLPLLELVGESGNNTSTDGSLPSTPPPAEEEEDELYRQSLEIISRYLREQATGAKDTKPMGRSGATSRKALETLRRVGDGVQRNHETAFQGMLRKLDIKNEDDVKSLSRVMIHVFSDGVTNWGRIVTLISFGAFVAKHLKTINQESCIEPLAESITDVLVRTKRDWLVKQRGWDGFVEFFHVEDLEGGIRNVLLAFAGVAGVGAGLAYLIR
Chain of MCL1-BAK1 complex (Q16611 whole entry, further chain): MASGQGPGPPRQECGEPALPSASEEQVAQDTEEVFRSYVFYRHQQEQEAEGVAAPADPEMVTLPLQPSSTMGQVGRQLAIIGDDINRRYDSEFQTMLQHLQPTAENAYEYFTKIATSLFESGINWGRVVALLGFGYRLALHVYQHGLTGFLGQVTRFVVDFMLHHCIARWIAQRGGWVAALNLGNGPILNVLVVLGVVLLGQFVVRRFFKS

Bcl-xL/BAK = Bcl-xL/BAK (Homo sapiens, UniProt Q07817); experiment: Inhibition of Bcl-XL-BAK interaction; format: protein assay
Chain of Bcl-xL/BAK (Q07817 whole entry): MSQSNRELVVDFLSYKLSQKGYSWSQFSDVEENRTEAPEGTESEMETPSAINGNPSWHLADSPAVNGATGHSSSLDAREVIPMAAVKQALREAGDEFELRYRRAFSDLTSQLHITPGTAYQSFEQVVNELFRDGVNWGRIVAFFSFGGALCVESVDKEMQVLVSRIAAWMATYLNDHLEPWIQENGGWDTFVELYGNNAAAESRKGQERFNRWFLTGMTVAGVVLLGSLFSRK
Chain of Bcl-xL/BAK (Q16611 whole entry, further chain): as the sequence (Q16611 whole entry, further chain) above

[2] = Oral bioavailability in Sprague-Dawley rat at 10 mg/kg; format: ADME, organism-based; details: in vivo
[3] = Volume of distribution at steady state in Sprague-Dawley rat at 1 mg/kg, iv and 10 mg/kg, po; format: ADME, organism-based; details: in vivo, read-out: Vdss
[4] = Selectivity ratio of EC50 for Bcl-XL-BAK interaction to EC50 for Bcl2-BAK interaction
[5] = Clearance in Sprague-Dawley rat at 1 mg/kg, iv and 10 mg/kg, po; format: ADME, organism-based; details: in vivo
[6] = Half life in Sprague-Dawley rat at 1 mg/kg, iv and 10 mg/kg, po; format: ADME, organism-based; details: in vivo

Chain of Apoptosis regulator Bcl-2/Bcl-2 homologous antagonist/killer (P10415 whole entry): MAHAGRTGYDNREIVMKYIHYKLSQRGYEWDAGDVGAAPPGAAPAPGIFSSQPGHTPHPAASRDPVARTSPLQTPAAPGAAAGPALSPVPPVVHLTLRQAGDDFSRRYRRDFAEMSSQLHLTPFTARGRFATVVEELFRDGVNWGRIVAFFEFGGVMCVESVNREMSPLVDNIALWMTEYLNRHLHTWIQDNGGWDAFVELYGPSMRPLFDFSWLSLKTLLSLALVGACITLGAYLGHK
Chain of Apoptosis regulator Bcl-2/Bcl-2 homologous antagonist/killer (Q16611 whole entry, further chain): as the sequence (Q16611 whole entry, further chain) above

| IC50 (MCL1-BAK1 complex) [µM] | Compound | EC50 [1] [µM] | other results |
| --- | --- | --- | --- |
| – | CC(C)C(=O)NC12CC3CC(CC(CS(=O)(=O)NC(=O)c4ccc(N5CCN(Cc6ccccc6-c6ccc(Cl)cc6)CC5)cc4)(C3)C1)C2 | 0.16 | – |
| > 50 | CC1(C)[C@@]2(C)CC[C@H](CS(=O)(=O)NC(=O)c3ccc(N4CCN(Cc5ccccc5-c5ccc(Cl)cc5)CC4)cc3)[C@]1(C)C2 | 0.56 | – |
| – | CC12CC3CC(C1)CC(CS(=O)(=O)NC(=O)c1ccc(N4CCN(Cc5ccccc5-c5ccc(Cl)cc5)CC4)cc1)(C3)C2 | 1.1 | – |
| > 50 | CC1(C)C2CC[C@@]1(CS(=O)(=O)NC(=O)c1ccc(N3CCN(Cc4ccccc4-c4ccc(Cl)cc4)CC3)cc1)C(=O)C2 | 1.47 | – |
| – | O=C(NS(=O)(=O)CC12CC3CC(CC(Br)(C3)C1)C2)c1ccc(N2CCN(Cc3ccccc3-c3ccc(Cl)cc3)CC2)cc1 | 0.67 | – |
| > 50 | O=C(NS(=O)(=O)NC12CC3CC(CC(C3)C1)C2)c1ccc(N2CCN(Cc3ccccc3-c3ccc(Cl)cc3)CC2)cc1 | 2.1 | – |
| – | CC(C)(C)C(=O)NC12CC3CC(CC(CS(=O)(=O)NC(=O)c4ccc(N5CCN(Cc6ccccc6-c6ccc(Cl)cc6)CC5)cc4)(C3)C1)C2 | 0.52 | – |
| > 50 | CC1(C)C2CC[C@]1(CS(=O)(=O)NC(=O)c1ccc(N3CCN(Cc4ccccc4-c4ccc(Cl)cc4)CC3)cc1)C(=O)C2 | 1.02 | – |
| > 50 | O=C(NS(=O)(=O)C12CC3CC(CC(C3)C1)C2)c1ccc(N2CCN(Cc3ccccc3-c3ccc(Cl)cc3)CC2)cc1 | > 16 | – |
| > 50 | CC1(C)[C@]2(C)CC[C@@H](CS(=O)(=O)NC(=O)c3ccc(N4CCN(Cc5ccccc5-c5ccc(Cl)cc5)CC4)cc3)[C@@]1(C)C2 | 0.42 | EC50 (Bcl-xL/BAK): 0.58 µM |
| – | O=C(NS(=O)(=O)CC12CC3CC(C1)CC(OCCN1CCOCC1)(C3)C2)c1ccc(N2CCN(Cc3ccccc3-c3ccc(Cl)cc3)CC2)cc1 | 0.31 | – |
| > 50 | O=C(NS(=O)(=O)CC12CC3CC(CC(C3)C1)C2)c1ccc(N2CCN(Cc3ccccc3-c3ccc(Cl)cc3)CC2)cc1 | 0.67 | bioavailability [2]: 66%; Vd [3]: 0.7 L/kg; Ratio EC50 [4]: 4.3; clearance [5]: 6 mL/min/kg; half-life [6]: 1.3 h; EC50 (Bcl-xL/BAK): 2.85 µM |
| > 50 | CC(C)(C)S(=O)(=O)NC(=O)c1ccc(N2CCN(Cc3ccccc3-c3ccc(Cl)cc3)CC2)cc1 | > 16 | – |
| > 50 | CS(=O)(=O)NC(=O)c1ccc(N2CCN(Cc3ccccc3-c3ccc(Cl)cc3)CC2)cc1 | 8.62 | – |
| – | O=C(NS(=O)(=O)CC12CC3CC(CC(O)(C3)C1)C2)c1ccc(N2CCN(Cc3ccccc3-c3ccc(Cl)cc3)CC2)cc1 | 0.3 | bioavailability [2]: > 100%; Vd [3]: 1.2 L/kg; clearance [5]: 16 mL/min/kg; half-life [6]: 1.3 h |
| – | O=C(NS(=O)(=O)CC12CC3CC(C1)CC(c1ccccc1)(C3)C2)c1ccc(N2CCN(Cc3ccccc3-c3ccc(Cl)cc3)CC2)cc1 | 1.97 | – |
| > 50 | CCS(=O)(=O)NC(=O)c1ccc(N2CCN(Cc3ccccc3-c3ccc(Cl)cc3)CC2)cc1 | 5.31 | – |
| – | CC(=O)NC12CC3CC(CC(CS(=O)(=O)NC(=O)c4ccc(N5CCN(Cc6ccccc6-c6ccc(Cl)cc6)CC5)cc4)(C3)C1)C2 | 0.23 | – |
| – | O=C(NS(=O)(=O)CC12CC3CC(C1)CC(NC(=O)C1CC1)(C3)C2)c1ccc(N2CCN(Cc3ccccc3-c3ccc(Cl)cc3)CC2)cc1 | 0.21 | – |
| > 50 | O=C(NS(=O)(=O)CC12CC3CC(CC1C3)C2)c1ccc(N2CCN(Cc3ccccc3-c3ccc(Cl)cc3)CC2)cc1 | 2.66 | – |
| > 50 | O=C(NS(=O)(=O)CC12CC3CCC(CC(C3)C1)C2)c1ccc(N2CCN(Cc3ccccc3-c3ccc(Cl)cc3)CC2)cc1 | 0.12 | EC50 (Bcl-xL/BAK): 0.22 µM |
| – | O=C(NS(=O)(=O)CC12CC3CC(CC(F)(C3)C1)C2)c1ccc(N2CCN(Cc3ccccc3-c3ccc(Cl)cc3)CC2)cc1 | 0.48 | – |
| > 50 | O=C(NS(=O)(=O)CCC12CC3CC(CC(C3)C1)C2)c1ccc(N2CCN(Cc3ccccc3-c3ccc(Cl)cc3)CC2)cc1 | 2.81 | – |
